Assay results published in ChEMBL document CHEMBL3351863, “Optimization of 2-phenyl-pyrimidine-4-carboxamides towards potent, orally bioavailable and selective P2Y(12) antagonists for inhibition of platelet aggregation” (Bioorg Med Chem Lett, 2014).

Tests used:
Platelet [1] = assay: Inhibition of ADP-induced platelet aggregation in human platelet rich plasma by in-vitro light transmission aggregometry assay; format: functional
How it was run: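 Human platelet-rich plasma incubated with compound, aggregation induced by 3 µM ADP and read by light transmission aggregometry; IC₅₀ derived from concentration–response curve.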

[2] = Cmax in Wistar rat at 10 mg/kg, po; format: ADME, organism-based; set-up: dose 10 mg/kg, route oral; conditions: Wistar, in vivo
How it was run: (§1)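 Rats dosed by iv infusion at 1 mg/kg (n = 2) or orally at 10 mg/kg (n = 3); plasma levels measured, limit of quantification ca. 1 ng/mL.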

[3] = Volume of distribution at steady state in Wistar rat at 1 mg/kg, iv or 10 mg/kg, po; format: ADME, organism-based; conditions: in vivo, read-out: Vdss; how it was run: as §1
[4] = Lipophilicity, logD of the compound; format: physicochemical; conditions: octanol/water
[5] = Half life in Wistar rat at 1 mg/kg, iv or 10 mg/kg, po; format: ADME, organism-based; conditions: in vivo; how it was run: as §1
[6] = AUC in Wistar rat at 10 mg/kg, po; format: ADME, organism-based, Plasma; set-up: dose 10 mg/kg, route oral; conditions: Wistar, plasma; how it was run: as §1
[7] = Clearance in Wistar rat at 1 mg/kg, iv; format: ADME, organism-based; set-up: dose 1 mg/kg, route intravenous; conditions: in vivo; how it was run: as §1
P2Y purinoceptor 12 = P2Y purinoceptor 12 (Homo sapiens, UniProt Q9H244); assay: Displacement of [3H]-2-methyl-thio-adenosine 5'-diphosphate from human recombinant P2Y12 expressed in CHO cell membranes by scintillation counting method
Sequence of P2Y purinoceptor 12 (Q9H244 whole entry): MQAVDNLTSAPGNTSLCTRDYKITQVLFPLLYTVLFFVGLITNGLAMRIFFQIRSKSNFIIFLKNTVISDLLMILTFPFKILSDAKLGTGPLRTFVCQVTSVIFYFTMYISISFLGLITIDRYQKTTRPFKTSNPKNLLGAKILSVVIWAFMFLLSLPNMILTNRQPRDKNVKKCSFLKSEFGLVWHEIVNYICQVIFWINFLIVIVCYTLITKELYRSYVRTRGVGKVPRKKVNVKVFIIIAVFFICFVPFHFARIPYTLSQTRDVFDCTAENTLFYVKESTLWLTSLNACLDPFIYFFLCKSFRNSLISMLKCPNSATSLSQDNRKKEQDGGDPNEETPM
How it was run: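 CHO cells expressing recombinant P2Y₁₂ receptors, incubated with tritium-labeled 2-methyl-thio-adenosine 5'-diphosphate plus test compound; IC₅₀ from displacement curves, each point in triplicate; reference compound run with every compound set, and set re-analyzed if its IC₅₀ fell outside pre-set 95% confidence interval.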

[8] = Potency shift, ratio of IC50 for inhibition of ADP-induced platelet aggregation in human platelet rich plasma to IC50 for displacement of [3H]-2-methyl-thio-adenosine 5'-diphosphate from human recombinant P2Y12 expressed in CHO cell membranes
[9] = Oral bioavailability in Wistar rat at 10 mg/kg; format: ADME, organism-based; conditions: Wistar, in vivo; how it was run: as §1
Liver microsome [10] = assay: Metabolic stability assay in human liver microsomes assessed as parent drug disappearance at 1 uM after 20 mins by HPLC and mass spectrometry method; format: ADME
[11] = Solubility in basic pH; format: physicochemical
[12] = target: Voltage-gated inwardly rectifying potassium channel KCNH2 (Homo sapiens, UniProt Q12809); assay: Inhibition of human ERG expressed in HEK cells by patch-clamp assay; format: cell-based; conditions: hek293
Sequence of Voltage-gated inwardly rectifying potassium channel KCNH2 (Q12809 whole entry): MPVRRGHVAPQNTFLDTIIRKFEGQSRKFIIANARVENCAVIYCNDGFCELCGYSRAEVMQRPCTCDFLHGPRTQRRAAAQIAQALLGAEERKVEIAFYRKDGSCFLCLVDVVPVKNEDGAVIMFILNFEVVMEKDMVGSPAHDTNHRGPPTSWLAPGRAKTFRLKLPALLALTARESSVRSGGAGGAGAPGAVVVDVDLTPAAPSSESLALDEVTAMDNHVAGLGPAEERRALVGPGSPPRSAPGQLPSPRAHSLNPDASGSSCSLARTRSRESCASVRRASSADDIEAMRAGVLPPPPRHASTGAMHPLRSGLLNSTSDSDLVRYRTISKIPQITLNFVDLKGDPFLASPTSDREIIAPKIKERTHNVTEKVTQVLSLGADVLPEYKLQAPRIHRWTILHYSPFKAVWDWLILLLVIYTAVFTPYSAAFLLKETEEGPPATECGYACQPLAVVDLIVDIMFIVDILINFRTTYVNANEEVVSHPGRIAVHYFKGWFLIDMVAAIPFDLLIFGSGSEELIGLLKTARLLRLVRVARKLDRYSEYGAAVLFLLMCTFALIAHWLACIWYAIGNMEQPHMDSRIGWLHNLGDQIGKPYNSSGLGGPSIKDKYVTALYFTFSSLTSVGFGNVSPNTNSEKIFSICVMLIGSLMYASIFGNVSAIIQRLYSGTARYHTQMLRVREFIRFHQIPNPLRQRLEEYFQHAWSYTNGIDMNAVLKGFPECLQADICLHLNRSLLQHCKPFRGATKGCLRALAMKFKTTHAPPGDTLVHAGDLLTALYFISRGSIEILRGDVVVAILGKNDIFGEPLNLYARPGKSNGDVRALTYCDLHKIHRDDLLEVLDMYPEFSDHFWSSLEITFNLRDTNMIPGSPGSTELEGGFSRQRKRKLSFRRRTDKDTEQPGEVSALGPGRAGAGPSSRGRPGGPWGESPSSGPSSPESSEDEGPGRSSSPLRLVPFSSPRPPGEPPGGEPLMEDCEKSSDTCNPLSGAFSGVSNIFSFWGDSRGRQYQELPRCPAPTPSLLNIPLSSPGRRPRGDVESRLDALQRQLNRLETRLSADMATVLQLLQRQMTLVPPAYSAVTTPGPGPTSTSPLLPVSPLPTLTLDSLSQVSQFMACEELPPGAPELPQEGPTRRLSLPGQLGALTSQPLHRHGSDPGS

Liver microsome [13] = assay: Metabolic stability assay in rat liver microsomes assessed as parent drug disappearance at 1 uM after 20 mins by HPLC and mass spectrometry method; format: ADME
Cytochrome P450 3A4 [14] = target: T1, Cytochrome P450 3A4 (Homo sapiens, UniProt P08684); assay: Inhibition of CYP3A4 in human liver microsomes assessed as reduction in midazolam 1'-hydroxylation; format: ADME
T1 sequence (P08684 whole entry): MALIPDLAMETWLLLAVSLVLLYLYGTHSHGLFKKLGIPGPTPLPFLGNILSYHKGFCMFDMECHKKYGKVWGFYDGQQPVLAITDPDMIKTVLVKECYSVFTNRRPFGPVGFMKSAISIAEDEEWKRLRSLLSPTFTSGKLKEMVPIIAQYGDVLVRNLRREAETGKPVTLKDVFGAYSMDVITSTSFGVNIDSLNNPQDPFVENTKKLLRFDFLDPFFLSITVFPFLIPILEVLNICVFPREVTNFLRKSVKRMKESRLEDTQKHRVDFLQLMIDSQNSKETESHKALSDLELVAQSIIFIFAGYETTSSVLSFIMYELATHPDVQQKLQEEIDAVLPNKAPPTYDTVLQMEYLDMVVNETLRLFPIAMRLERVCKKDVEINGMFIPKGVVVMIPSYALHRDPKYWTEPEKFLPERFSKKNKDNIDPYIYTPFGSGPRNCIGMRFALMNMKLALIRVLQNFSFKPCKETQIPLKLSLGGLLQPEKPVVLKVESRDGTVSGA

Cytochrome P450 3A4 [15] = target: T1, Cytochrome P450 3A4; assay: Inhibition of CYP3A4 in human liver microsomes assessed as reduction in testosterone 6beta-hydroxylation; format: ADME
[16] = Solubility in neutral pH; format: physicochemical
Cytochrome P450 2D6 = Cytochrome P450 2D6 (Homo sapiens, UniProt P10635); assay: Inhibition of CYP2D6 in human liver microsomes assessed as reduction in dextromethorphan-O demethylation; format: ADME
Sequence of Cytochrome P450 2D6 (P10635 whole entry): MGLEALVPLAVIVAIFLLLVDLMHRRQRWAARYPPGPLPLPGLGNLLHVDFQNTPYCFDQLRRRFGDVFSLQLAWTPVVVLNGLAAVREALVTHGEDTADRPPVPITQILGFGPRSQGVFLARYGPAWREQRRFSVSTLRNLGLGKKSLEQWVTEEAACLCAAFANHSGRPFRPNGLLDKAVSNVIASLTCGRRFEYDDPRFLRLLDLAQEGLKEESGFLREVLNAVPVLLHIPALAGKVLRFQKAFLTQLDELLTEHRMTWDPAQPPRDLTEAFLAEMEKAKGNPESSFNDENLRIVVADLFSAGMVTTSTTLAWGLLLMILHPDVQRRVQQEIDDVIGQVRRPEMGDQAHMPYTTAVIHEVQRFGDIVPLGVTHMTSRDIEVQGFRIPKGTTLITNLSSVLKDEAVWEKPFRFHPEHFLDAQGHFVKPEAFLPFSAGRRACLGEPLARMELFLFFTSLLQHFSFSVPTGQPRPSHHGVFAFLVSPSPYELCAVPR

Cytochrome P450 2C9 = Cytochrome P450 2C9 (Homo sapiens, UniProt P11712); assay: Inhibition of CYP2C9 in human liver microsomes assessed as reduction in diclofenac 4'-hydroxylation; format: ADME
Sequence of Cytochrome P450 2C9 (P11712 whole entry): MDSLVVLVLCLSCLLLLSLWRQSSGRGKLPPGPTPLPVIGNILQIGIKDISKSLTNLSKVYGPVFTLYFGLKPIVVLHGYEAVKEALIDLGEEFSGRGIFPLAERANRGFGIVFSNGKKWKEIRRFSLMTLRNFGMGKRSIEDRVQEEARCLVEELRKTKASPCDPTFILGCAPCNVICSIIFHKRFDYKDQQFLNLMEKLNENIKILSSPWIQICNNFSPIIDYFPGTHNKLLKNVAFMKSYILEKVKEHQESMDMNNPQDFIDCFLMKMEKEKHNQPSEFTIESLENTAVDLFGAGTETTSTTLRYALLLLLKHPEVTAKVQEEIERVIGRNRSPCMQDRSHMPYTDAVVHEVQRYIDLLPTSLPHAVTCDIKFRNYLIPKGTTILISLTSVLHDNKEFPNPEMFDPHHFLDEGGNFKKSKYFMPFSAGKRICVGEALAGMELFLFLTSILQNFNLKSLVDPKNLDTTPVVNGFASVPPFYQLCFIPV

Platelet [17] = assay: Inhibition of ADP-induced platelet aggregation in human platelet rich plasma assessed as remaining activity at 500 nM by in-vitro light transmission aggregometry assay; format: functional
How it was run: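 Light transmission aggregometry in human platelet-rich plasma; compound incubated, aggregation triggered with 3 µM ADP; remaining activity (RA) recorded at a single compound level (1000, 500 or 100 nM).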

Compound	Cmax [2] [µM]	Vd [3] [L/kg]	logD [4]	half-life [5] [h]	AUC [6] [µM·h]	clearance [7] [mL/min/kg]	IC50 (P2Y purinoceptor 12) [nM]	Ratio IC50 [8]	bioavailability [9] [%]	also measured
CCCCOC(=O)N1CCN(C(=O)[C@H](CCC(=O)O)NC(=O)c2cc([C@H]3C[C@@H]3COC)nc(-c3ccccc3)n2)CC1	7.62	0.4	1.9	2	6	17	4.8	6.4	33	IC50 (Platelet [1]; platelet): 31 nM
CCOC(=O)N1CCN(C(=O)[C@H](CCC(=O)O)NC(=O)c2cc([C@@H]3C[C@H]3COC)nc(-c3ccccc3)n2)CC1	2.82	0.3	0.8	0.55	2.31	14	43	14	11	Stability (Liver microsome [10]): Stable; solubility [11]: soluble; inhibition (INH) [12]: Not Active; IC50 (Platelet [1]; Homo sapiens, Platelet, Plasma): 589 nM; Stability (Liver microsome [13]): Stable; inhibition (INH) (Cytochrome P450 3A4 [14]): Not Active; inhibition (INH) (Cytochrome P450 3A4 [15]): Not Active; solubility [16]: soluble; inhibition (INH) (Cytochrome P450 2D6): Not Active; inhibition (INH) (Cytochrome P450 2C9): Not Active; Activity (Platelet [17]): 30%
